Test [1] addresses T1, Prostaglandin G/H synthase 2 (Rattus norvegicus, UniProt P35355).
T1 sequence (P35355 whole entry): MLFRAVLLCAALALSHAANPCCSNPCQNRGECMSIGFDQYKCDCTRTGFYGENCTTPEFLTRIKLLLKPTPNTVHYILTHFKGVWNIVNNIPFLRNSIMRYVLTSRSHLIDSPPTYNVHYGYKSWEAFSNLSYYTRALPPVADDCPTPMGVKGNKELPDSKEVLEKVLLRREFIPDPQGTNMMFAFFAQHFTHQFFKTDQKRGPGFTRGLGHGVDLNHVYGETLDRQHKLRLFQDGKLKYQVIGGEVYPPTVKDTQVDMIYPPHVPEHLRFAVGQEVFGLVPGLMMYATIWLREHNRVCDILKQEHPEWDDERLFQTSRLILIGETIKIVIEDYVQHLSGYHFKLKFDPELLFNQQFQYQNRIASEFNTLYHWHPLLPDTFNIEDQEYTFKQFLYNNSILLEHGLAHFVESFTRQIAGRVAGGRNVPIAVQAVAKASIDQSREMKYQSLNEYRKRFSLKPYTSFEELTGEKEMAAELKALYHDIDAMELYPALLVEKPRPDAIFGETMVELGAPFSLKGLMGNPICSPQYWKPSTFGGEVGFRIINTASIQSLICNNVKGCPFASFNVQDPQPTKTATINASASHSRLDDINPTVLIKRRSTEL
Kind of test: Inhibition of COX2 in rat abdominal macrophages assessed as PGE2 production pretreated for 30 mins followed by addition of 10 uM arachidonic acid as substrate for 20 mins by EIA.

For test [2], the target named is T2, Polyunsaturated fatty acid 5-lipoxygenase (Rattus norvegicus, UniProt P12527).
T2 sequence (P12527 whole entry): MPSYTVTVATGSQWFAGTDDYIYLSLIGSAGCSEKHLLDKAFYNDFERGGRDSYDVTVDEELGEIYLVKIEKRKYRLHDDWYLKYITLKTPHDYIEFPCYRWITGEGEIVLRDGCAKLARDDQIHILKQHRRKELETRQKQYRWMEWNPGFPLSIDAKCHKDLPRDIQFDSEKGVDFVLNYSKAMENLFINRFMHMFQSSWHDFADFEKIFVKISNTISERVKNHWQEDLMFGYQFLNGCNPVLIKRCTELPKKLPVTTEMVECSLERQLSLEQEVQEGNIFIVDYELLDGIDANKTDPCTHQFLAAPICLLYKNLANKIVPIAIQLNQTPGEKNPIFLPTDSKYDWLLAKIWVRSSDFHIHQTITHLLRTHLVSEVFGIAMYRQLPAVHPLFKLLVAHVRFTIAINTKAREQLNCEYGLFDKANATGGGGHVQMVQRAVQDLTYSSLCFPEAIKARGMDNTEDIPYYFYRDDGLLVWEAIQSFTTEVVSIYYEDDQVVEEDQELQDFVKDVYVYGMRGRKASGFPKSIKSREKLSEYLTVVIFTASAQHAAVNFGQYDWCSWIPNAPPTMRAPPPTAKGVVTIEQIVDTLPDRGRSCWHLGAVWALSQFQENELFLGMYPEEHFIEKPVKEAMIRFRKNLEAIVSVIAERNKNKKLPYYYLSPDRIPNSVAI
The test is described as follows: Inhibition of 5-LOX in Sprague-Dawley rat leukocytes assessed as A23187 stimulated LTB4 production pretreated for 30 mins followed by addition of A23187 for 30 mins by EIA. Format: cell-based. An outline of the steps: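 Rat peritoneal leukocytes collected from Sprague-Dawley rats primed i.p. with 0.2% glycogen (20 mL/kg). Cells in Hanks solution plated at 1.0×10^6/well and held 10 min at 37 °C. Pretreated 30 min with L-cysteine (10 mM), indomethacin (1 mg/L) and compound or DMSO. A23187 added for 30 min. LTB4 in the clarified supernatant measured by EIA; % inhibition from OD; IC50 by Bliss method.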

Test [3] in a line: Antiproliferative activity against mouse B16F10 cells after 72 hrs by MTT assay. In kind it is functional, cell-based. Conditions: B16-F10, 72 h. The essentials: (§1)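 Cells seeded at 5×10^4/well, grown 24 h at 37 °C in 5% CO₂, then exposed to compounds dissolved in DMSO at a range of concentrations for 72 h. MTT (5 mg/mL in PBS) added for 4 h, then OD read at 570 nm. IC50 taken from dose-response curves, mean ± S.D. of three independent experiments.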

A short description of test [4]: Antiproliferative activity against human Caco2 cells after 72 hrs by MTT assay. The conditions noted are these: Caco-2, 72 h. Format: functional, cell-based. The essentials: as §1
(Tetrazolium assays rely on reduction of a dye to a coloured formazan, in cell work by metabolically active cells.)

For a further test, the system named is A549. The test is described as follows: Antiproliferative activity against human A549 cells after 72 hrs by MTT assay. Format: functional, cell-based. The conditions noted are these: A549, 72 h. An outline of the steps: as §1
Test [5] can be described thus: Antiproliferative activity against human PC3 cells after 72 hrs by MTT assay. In kind it is functional, cell-based. Conditions: PC-3, 72 h. An outline of the steps: as §1

The record followed here is ChEMBL document CHEMBL3745688, “Discovery of novel hybrids of diaryl-1,2,4-triazoles and caffeic acid as dual inhibitors of cyclooxygenase-2 and 5-lipoxygenase for cancer therapy” (Eur J Med Chem, 2016).

As for `COc1cc(/C=C/C(=O)OCCSc2nc(-c3ccc(S(C)(=O)=O)cc3)n(-c3ccccc3)n2)ccc1O`, the IC50 in test [1] turned out to be 0.58 µM; in test [2] it was 0.84 µM.
For the molecule `COc1cc(/C=C/C(=O)OCCSc2nc(-c3ccc(S(C)(=O)=O)cc3)n(-c3ccc(Br)cc3)n2)ccc1OC(C)=O`, the IC50 in test [3] came out at 12.4 µM; in test [1], 0.29 µM; in test [4], 12.1 µM; in test [2], 0.94 µM; with A549, 11.1 µM; in test [5], 13.1 µM.
Consider `CC(=O)Oc1ccc(/C=C/C(=O)NCCSc2nc(-c3ccc(S(C)(=O)=O)cc3)n(-c3ccc(F)cc3)n2)cc1OC(C)=O`, for which the IC50 in test [3] turned out to be 14.6 µM; in test [1], 0.16 µM; in test [4], 15.1 µM; in test [2], 0.95 µM; in the test on A549, 17 µM; in test [5], 18 µM.
On to `CC(=O)Oc1ccc(/C=C/C(=O)OCCSc2nc(-c3ccc(S(C)(=O)=O)cc3)n(-c3ccc(F)cc3)n2)cc1OC(C)=O`, for which the IC50 is 14.2 µM in test [3]; 0.18 µM in test [1]; 12.8 µM in test [4]; 1.05 µM in test [2]; 11.8 µM in the test with A549; 15.7 µM in test [5].
Consider `O=C(/C=C/c1ccc(O)c(O)c1)OCCc1ccccc1` [CAFFEIC ACID PHENETHYL ESTER], for which the IC50 in test [3] was determined as 10.7 µM; in test [4], 11.3 µM; in the test with A549, 9.72 µM; in test [5], 10.2 µM.
As for `CC(=O)Oc1ccc(/C=C/C(=O)OCCCSc2nc(-c3ccc(S(N)(=O)=O)cc3)n(-c3ccc(F)cc3)n2)cc1OC(C)=O`, the IC50 in test [3] came out at 10.9 µM; in test [1], 0.36 µM; in test [4], 11.5 µM; in test [2] it was 1.03 µM; with A549 it was 9.92 µM; in test [5], 10.5 µM.
Consider `CC(=O)Oc1ccc(/C=C/C(=O)OCCSc2nc(-c3ccc(S(C)(=O)=O)cc3)n(-c3ccccc3)n2)cc1OC(C)=O`, for which the IC50 turned out to be 0.92 µM in test [1] and 1.21 µM in test [2].
For the molecule `COc1cc(/C=C/C(=O)OCCSc2nc(-c3ccc(S(C)(=O)=O)cc3)n(-c3ccc(C(F)(F)F)cc3)n2)ccc1OC(C)=O`, the IC50 in test [3] is 10.5 µM; in test [1] it was 0.23 µM; in test [4], 10.8 µM; in test [2], 0.92 µM; with A549, 9.65 µM; in test [5], 9.81 µM.
Regarding `CC(=O)Oc1ccc(/C=C/C(=O)NCCCSc2nc(-c3ccc(S(N)(=O)=O)cc3)n(-c3ccccc3)n2)cc1OC(C)=O`, the IC50 was determined as 29.1 µM in test [3]; 0.63 µM in test [1]; 31 µM in test [4]; 0.97 µM in test [2]; 32.7 µM with A549; 35.2 µM in test [5].
Consider `NS(=O)(=O)c1ccc(-c2nc(SCCOC(=O)/C=C/c3ccccc3)nn2-c2ccc(Br)cc2)cc1`, for which the IC50 in test [3] came out at 21.2 µM; in test [1], 0.67 µM; in test [4], 20.9 µM; in test [2], 1.28 µM; with A549 it was 19.7 µM; in test [5], 20.1 µM.
As to `CC(=O)Oc1ccc(/C=C/C(=O)OCCSc2nc(-c3ccc(S(N)(=O)=O)cc3)n(-c3ccccc3)n2)cc1OC(C)=O`, the IC50 is 0.85 µM in test [1] and 1.11 µM in test [2].
As for `CC(=O)Oc1ccc(/C=C/C(=O)NCCCSc2nc(-c3ccc(S(C)(=O)=O)cc3)n(-c3ccc(Br)cc3)n2)cc1OC(C)=O`, the IC50 came out at 16.4 µM in test [3]; 0.24 µM in test [1]; 26.1 µM in test [4]; 0.99 µM in test [2]; 23.3 µM in the test on A549; 23.9 µM in test [5].
On to `CC(=O)Oc1ccc(/C=C/C(=O)OCCCSc2nc(-c3ccc(S(N)(=O)=O)cc3)n(-c3ccccc3)n2)cc1OC(C)=O`, for which the IC50 in test [1] was determined as 0.91 µM; in test [2] it was 1.07 µM.
Turning to `CC(=O)Oc1ccc(/C=C/C(=O)OCCSc2nc(-c3ccc(S(C)(=O)=O)cc3)n(-c3ccc(C(F)(F)F)cc3)n2)cc1OC(C)=O`, the IC50 in test [3] was determined as 11.5 µM; in test [1] it was 0.19 µM; in test [4] it was 11.3 µM; in test [2], 1.06 µM; in the test with A549 it was 10.2 µM; in test [5], 14.5 µM.
With `COc1cc(/C=C/C(=O)OCCSc2nc(-c3ccc(S(C)(=O)=O)cc3)n(-c3ccc(C)cc3)n2)ccc1OC(C)=O`, the IC50 in test [3] stood at 15.3 µM; in test [1] it was 0.87 µM; in test [4], 14.1 µM; in test [2] it was 0.98 µM; with A549, 15 µM; in test [5] it was 15.5 µM.
As to `CC(=O)Oc1ccc(/C=C/C(=O)OCCSc2nc(-c3ccc(S(N)(=O)=O)cc3)n(-c3ccc(F)cc3)n2)cc1OC(C)=O`, the IC50 in test [3] was 11 µM; in test [1] it was 0.39 µM; in test [4] it was 11 µM; in test [2], 1.06 µM; with A549, 12 µM; in test [5] it was 9.84 µM.
In the case of `CS(=O)(=O)c1ccc(-c2nc(SCCOC(=O)/C=C/c3ccc(O)c(O)c3)nn2-c2ccccc2)cc1`, the IC50 in test [3] amounted to 15 µM; in test [1], 0.67 µM; in test [4] it was 14.8 µM; in test [2] it was 0.85 µM; with A549, 13.8 µM; in test [5], 14.6 µM.
Turning to `CS(=O)(=O)c1ccc(-c2nc(SCCCOC(=O)/C=C/c3ccc(O)c(O)c3)nn2-c2ccc(Br)cc2)cc1`, the IC50 in test [3] stood at 13.1 µM; in test [1] it was 0.37 µM; in test [4], 12.4 µM; in test [2], 0.79 µM; in the test with A549, 11.2 µM; in test [5], 12.3 µM.
As for `NS(=O)(=O)c1ccc(-c2nc(SCCCOC(=O)/C=C/c3ccc(O)c(O)c3)nn2-c2ccccc2)cc1`, the values for the IC50 in test [1] and in test [2] were 0.64 µM and 0.77 µM, respectively.
For the molecule `NS(=O)(=O)c1ccc(-c2nc(SCCOC(=O)/C=C/c3ccc(O)c(O)c3)nn2-c2ccccc2)cc1`, the half-inhibitory concentration (IC50) in test [3] was 15 µM; in test [1], 0.62 µM; in test [4], 15 µM; in test [2], 0.8 µM; in the test on A549 it was 14.1 µM; in test [5] it was 15 µM.
As to `CC(=O)Oc1ccc(/C=C/C(=O)OCCCSc2nc(-c3ccc(S(C)(=O)=O)cc3)n(-c3ccc(Br)cc3)n2)cc1OC(C)=O`, the IC50 was 12.8 µM in test [3]; 0.29 µM in test [1]; 11.7 µM in test [4]; 0.99 µM in test [2]; 12.9 µM with A549; 14.9 µM in test [5].
As to `COc1cc(/C=C/C(=O)OCCSc2nc(-c3ccc(S(C)(=O)=O)cc3)n(-c3ccccc3)n2)ccc1OC(C)=O`, the IC50 in test [1] was 0.62 µM; in test [2] it was 0.96 µM.
Turning to `CC(=O)Oc1ccc(/C=C/C(=O)OCCSc2nc(-c3ccc(S(N)(=O)=O)cc3)n(-c3ccc(Br)cc3)n2)cc1OC(C)=O`, the figures for the IC50 in test [1] and in test [2] were 0.31 µM and 1.05 µM, respectively.
In the case of `O=C(O)/C=C/c1ccc(O)c(O)c1` [CAFFEIC ACID], the IC50 (in test [3]; in test [4]; in the test with A549; in test [5]) was over 100 µM each time.
For `CC(=O)Oc1ccc(/C=C/C(=O)NCCCSc2nc(-c3ccc(S(C)(=O)=O)cc3)n(-c3ccc(F)cc3)n2)cc1OC(C)=O`, the IC50 in test [3] is 15.2 µM; in test [1], 0.17 µM; in test [4], 20.8 µM; in test [2], 0.98 µM; in the test on A549, 21.8 µM; in test [5] it was 17.6 µM.

As usually defined, the IC50 is the concentration that inhibits the measured activity by half.
